According to article PMC11134322 (RSC Advances, 2024):

Tests used:
Format in all cases: cell-based
[1] = tested on: LPS-induced NO release in RAW264.7 cells; assay: Inhibition of LPS-induced NO release, Griess reagent test; conditions: Mus musculus, RAW264.7, 24 h, read-out: IC50 NO
Summary of the method: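 Log-phase RAW264.7 cells were seeded at 4 × 10^5 cells per mL in 96-well plates and grown 24 h. They were pretreated with test compound or indomethacin for 30 min, then stimulated with LPS (0.5 mg L−1) for 24 h more. NO in the supernatant was measured by Griess method and quantified against an NaNO2 standard curve. IC50 came from dose–response experiments.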

[2] = tested on: LPS-induced IL-6 release in RAW264.7 cells; assay: Inhibition of LPS-induced IL-6 production, ELISA; conditions: Mus musculus, RAW264.7, 24 h, read-out: IC50 IL-6
Summary of the method: (§1)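 Log-phase RAW264.7 cells, 4 × 10^5 cells per mL, were grown 24 h before dosing. They received test compound or indomethacin for 30 min, then LPS (0.5 mg L−1) for a further 24 h. IL-6 or TNF-α in the culture medium was measured by commercial ELISA, reading absorbance at 450 nm against a standard curve. IC50 came from dose–response experiments.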

[3] = tested on: LPS-induced TNF-α release in RAW264.7 cells; assay: Inhibition of LPS-induced TNF-α production, ELISA; conditions: Mus musculus, RAW264.7, 24 h, read-out: IC50 TNF-α
Summary of the method: as §1

RAW264.7 cells = assay: Cytotoxicity, CCK-8 assay; conditions: RAW264.7 cells, 24, 48 and 72 h; DEX 27.964 μM, 13b 12.326 μM, 13d 23.684 μM

IC50 [1]: 21.2 ± 0.517 µM | IC50 [2]: 0.247 ± 0.073 µM | IC50 [3]: 27.8 ± 0.643 µM
Structure (SMILES): C[C@@H]1C[C@H]2[C@@H]3CCC4=CC(=O)C=C[C@]4(C)[C@@]3(F)[C@@H](O)C[C@]2(C)[C@@]1(O)C(=O)CO [DEX, dexamethasone]
cytotoxicity: cell activity / proliferation versus control (in words) (RAW264.7 cells): no discernible change in cell activity
